Source: the M2OR odorant receptor database

What follows are compounds tested against T1, OR5M3 (Homo sapiens) (UniProt Q8NGP4). Settings: stereoisomer not certain.
T1 sequence (whole entry): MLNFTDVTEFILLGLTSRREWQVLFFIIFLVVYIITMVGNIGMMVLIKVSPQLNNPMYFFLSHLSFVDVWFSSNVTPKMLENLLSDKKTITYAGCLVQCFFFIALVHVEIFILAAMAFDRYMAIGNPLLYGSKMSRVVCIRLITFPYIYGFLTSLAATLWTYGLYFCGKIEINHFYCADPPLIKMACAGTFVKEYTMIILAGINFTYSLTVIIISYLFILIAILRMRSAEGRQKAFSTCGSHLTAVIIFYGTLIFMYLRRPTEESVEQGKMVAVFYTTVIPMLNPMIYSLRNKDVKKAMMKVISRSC
How it was run: (§1)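 Each receptor–molecule pair is labelled responsive or non-responsive (inactive) according to whether the original authors judged the measured signal statistically different from baseline. The data were taken from the main text and supplementary material of published papers and checked for typos and inconsistencies. Assay methods differed by source, with transient luciferase assays in mammalian cell lines being common.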
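Note: active if original authors judged signal statistically different from baseline.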

SMILES | odorant receptor agonist call
C=CCSSCC=C | inactive
NCC(=O)c1ccccc1 | inactive
CCOC(=O)Cc1ccccc1 | inactive
C=CCc1ccc(OC)cc1 | inactive
COc1ccc(C=O)cc1 | inactive
SCc1ccco1 | inactive
C=CCOC(=O)Cc1ccccc1 | inactive
Cc1c([N+](=O)[O-])c(C)c([N+](=O)[O-])c(C(C)(C)C)c1[N+](=O)[O-] | inactive
CSSC | inactive
O=Cc1ccc2c(c1)OCO2 | inactive
Cc1ccc(O)c(C)c1 | inactive
Cc1ccccc1O | inactive

What follows are compounds tested against T2, OR5P3 (Homo sapiens) (UniProt Q8WZ94). Settings: stereoisomer not certain.
T2 sequence (whole entry): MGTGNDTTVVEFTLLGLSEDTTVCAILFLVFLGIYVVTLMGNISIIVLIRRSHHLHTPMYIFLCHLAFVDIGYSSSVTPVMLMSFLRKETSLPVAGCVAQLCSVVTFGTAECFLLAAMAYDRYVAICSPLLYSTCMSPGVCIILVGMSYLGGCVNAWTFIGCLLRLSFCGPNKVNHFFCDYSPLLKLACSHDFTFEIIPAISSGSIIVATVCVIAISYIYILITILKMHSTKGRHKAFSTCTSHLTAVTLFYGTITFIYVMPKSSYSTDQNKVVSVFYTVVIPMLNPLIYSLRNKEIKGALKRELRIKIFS
How it was run: as §1

SMILES | odorant receptor agonist call
C=CCOC(=O)Cc1ccccc1 | inactive
Cc1c([N+](=O)[O-])c(C)c([N+](=O)[O-])c(C(C)(C)C)c1[N+](=O)[O-] | inactive
CCC1CCC(=O)O1 (configuration not stated) | inactive
C=CCc1ccccc1 | inactive
O=c1cc(O)c2ccccc2o1 | inactive
